Rows were chosen to be rich in hits. Some 3.7% of all compounds tested hit in one or more screens of this group.
KCNQ1 pot – potentiates or activates the human KCNQ1 potassium channel; P51787; hit rate 0.35% among 310,000; AID 2648; CHO-K1 KCNQ1, thallium flux FluxOR fluorescence; active compounds read high; B-score at 10 µM;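 active = fluorescence ratio B-score, a plate-corrected score, at least three library SD, with initial intensity B-score within 5 SD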
Target sequence (P51787 whole entry, looked up): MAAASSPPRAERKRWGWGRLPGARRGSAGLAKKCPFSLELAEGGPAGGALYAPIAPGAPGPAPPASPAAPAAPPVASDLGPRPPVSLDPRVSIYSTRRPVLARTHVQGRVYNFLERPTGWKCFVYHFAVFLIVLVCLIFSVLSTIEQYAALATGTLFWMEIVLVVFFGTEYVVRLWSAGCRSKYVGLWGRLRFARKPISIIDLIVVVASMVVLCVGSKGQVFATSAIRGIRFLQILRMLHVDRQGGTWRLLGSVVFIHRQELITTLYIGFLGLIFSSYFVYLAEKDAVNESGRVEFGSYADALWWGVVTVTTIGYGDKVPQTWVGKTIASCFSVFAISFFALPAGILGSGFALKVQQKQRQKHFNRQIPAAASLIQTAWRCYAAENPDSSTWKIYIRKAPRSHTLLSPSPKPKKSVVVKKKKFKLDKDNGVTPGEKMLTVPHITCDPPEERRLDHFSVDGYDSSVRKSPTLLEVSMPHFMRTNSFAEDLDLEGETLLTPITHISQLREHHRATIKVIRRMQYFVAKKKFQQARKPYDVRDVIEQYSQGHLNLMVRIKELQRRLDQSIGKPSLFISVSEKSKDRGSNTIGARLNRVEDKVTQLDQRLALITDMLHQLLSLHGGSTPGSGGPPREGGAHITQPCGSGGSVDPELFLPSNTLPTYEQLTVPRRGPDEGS
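Assay system: CHO-K1 cells stably expressing KCNQ1. Medium: assay buffer for compound exposure, DMSO matched across wells. Timing: 37 °C overnight plating, 90-min dark dye load, 20-min compound pretreatment. Signal: kinetic FluxOR fluorescence, 10 s baseline plus 110 s post-stimulus.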
hERG protect – shields human hERG channel from block by proarrhythmic agents; CHO-hERG, FluxOR thallium flux, dofetilide IC70 present; Q12809; hit rate 0.51% among 310,000; AID 1511; activation (rescue from dofetilide block), less the hit threshold, % at 10 µM;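 active = activation above the mean of controls blocked by dofetilide plus 5 SD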;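 note: thallium influx through hERG after potassium depolarization seen as dye fluorescence rise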
KCNQ1 inh – inhibitors of human KCNQ1 potassium channel; P51787; CHO-K1 KCNQ1, FluxOR thallium flux fluorescence; active compounds read high; B-score at 10 µM; hit rate 1.3% among 310,000; AID 2642;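 active = compounds whose thallium flux B-score, printed positive for inhibition, exceeds three library SD while starting fluorescence stays within three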;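 note: channel opened by potassium depolarization with thallium stimulus after 20 min compound exposure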
KCNK9 block – blocks the human KCNK9 two-pore domain potassium channel | Q9NPC2 | hit rate 1.2% among 310,000 | B-score at 10 µM | AID 488922 | HEK293 KCNK9, FluxOR thallium flux fluorescence; active compounds read low;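 active = ratio B-score over 3 SD below the library mean, with starting fluorescence within 5 SD of its mean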;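 note: negative B-score means less thallium flux so channel inhibition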
KCNK3 inh – human KCNK3 channel inhibition, primary screen | hit rate 0.84% among 340,000 | CHO-KCNK3 thallium flux, FluxOR fluorescence; active compounds read low | B-score at 10 µM;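 active = B-score under library mean minus 4 SD, starting fluorescence ratio at most library mean plus 5 SD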;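 note: more negative B-score means stronger inhibition of thallium flux through KCNK3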
Kir21 inh – Kir2.1 (mouse) channel inhibition | B-score at 10 µM | P35561 | HEK293-Kir2.1, FluxOR thallium flux fluorescence; active compounds read low | AID 1672 | hit rate 0.85% among 310,000;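 active = fluorescence ratio B-score at or below minus 3 SD of library scores, with starting-brightness B-score within 2 SD, cut at about -4.2 in these data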;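 note: channel flux triggered by added potassium and thallium sulfate stimulus; B-score of peak minus minimum fluorescence over baseline after thallium stimulus; more negative B-score means stronger Kir2.1 block with less thallium influx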
Numbers stand for hits; - = inactive; . = no result given.

SMILES	KCNQ1 pot	hERG protect	KCNQ1 inh	KCNK9 block	KCNK3 inh	Kir21 inh
CCOC(=O)C1=NN(C(=O)c2ccc(C)cc2)C(O)(c2ccc(Cl)cc2)C1 (centres undefined)	79	75.6	-	-	-	-
COc1ccc(/C=C(\C#N)C(=O)c2c(C)[nH]c3ccccc23)cc1OC	-	-	6	-	-	-
CN(C)S(=O)(=O)c1ccc(NC=O)cc1	-	-	-	-	-	-
COc1ccc(NC(=O)C(=O)NNC(=O)c2cccs2)c(OC)c1	22	12	-	-	-	-
O=C1CC2(CCCCC2)Oc2ccccc21	-	5.4	-	-	-	-
O=C(c1ccccc1)c1ccc2nc(-c3ccco3)c(-c3ccco3)nc2c1	-	-	9	-	-	-
CCOc1ccc(/C=C/C(=O)N(CC)CC(=O)Nc2ccc3c(c2)OCCO3)cc1OCC	-	-	-	-	-	-
CN1C(=O)/C(=C\c2cc(N=Nc3ccccc3)ccc2O)SC1=S	-	-	7	-	-	-
COc1ccc(S(=O)(=O)N2CC3CCCN3c3cc(C(F)(F)F)ccc32)cc1 (centres undefined)	-	-	-	-	-	-
CC1=C(C(=O)OC(C)C)C(c2ccc(Cl)cc2)n2c(s/c(=C\c3ccc(OCC(=O)O)cc3)c2=O)=N1 (centres undefined)	-	-	7	-	-	-
OCCN(CCO)c1ccc(C(c2ccc(Cl)cc2)c2ccc(N(CCO)CCO)cc2Cl)c(Cl)c1	8	-	-	-	-	-
CCOc1ccc(-n2c(-c3ccc(Br)cc3)c[n+]3c2CCCCC3)cc1	-	-	8	-	-	-
CC(C)c1cc(=O)oc2c3c4c(cc12)CCCN4CCC3	-	-	-	-	-	-
O=c1c2ccccc2[nH]c(=S)n1C1CCCCC1	9	9.3	-	-	-	-
Cc1[nH]c(=O)n(C(C)C)c(=O)c1Br	.	.	.	.	-	.
COc1ccc(CCNC(=S)c2ccccc2)cc1OC	-	-	-	-	-	-
CCCN=C1N/C(=C\c2ccco2)C(=O)N1c1ccccc1	-	-	-	-	-	-
COC(=O)c1cnn2c(C(F)(F)F)cc(-c3ccccc3)nc12	-	5.2	-	-	-	-
CCOC(=O)C[C@H]1c2ccccc2S(=O)(=O)N1Cc1cccc(C(F)(F)F)c1	-	-	-	-	-	-4.5
Cn1ccnc1CN1CCN(C(=O)c2cc(COc3ccc(F)c(F)c3)on2)CC1	-	-	-	-	-	-
CCC(C(=O)Nc1ccccc1-c1ccccc1)c1ccccc1 (centres undefined)	-	-	-	-	-	-4.9
CCOC(=O)CSc1nc2c(sc(=S)n2-c2ccc(OCC)cc2)c(=O)[nH]1	-	-	-	-	-	-
O=C(CCN1CCc2ccccc2CC1)c1ccc2c(c1)OCCO2	10	-	-	-	-	-
CCOC(=O)N1CCN(C(=O)c2ccccc2N(Cc2ccccc2)S(=O)(=O)c2ccccc2)CC1	-	-	-	-	-	-
c1nc(C2CCCCC2)cc2cc3c(cc12)OCO3	.	.	.	.	-	.
SMILES	KCNQ1 pot	hERG protect	KCNQ1 inh	KCNK9 block	KCNK3 inh	Kir21 inh
CCOC(=O)c1ccc(NC(=O)COc2ccc(CNCCO)cc2OCC)cc1	-	-	-	-	-	-
COc1ccccc1N(CC(=O)NC1CCCC1)C(=O)CCC(=O)Nc1ccccn1	-	-	-	-	-	-
CCc1ccccc1NC(=S)NCCSc1ccc(Cl)cc1	-	-	-	-	-	-
COc1ccccc1NNC(=O)c1cc(C(C)(C)C)nn1Cc1ccccc1	-	-	6	-	-	-
CCc1ccc(C(=O)CN2CCSC2=N)cc1	-	-	-	-	-	-4.5
CCOc1ccccc1C(=O)NC1CC2CCCC(C1)N2Cc1nnnn1Cc1ccco1 (centres undefined)	-	22	-	-	-	-
CCc1nnc(NC(=O)c2ccc(F)c(S(=O)(=O)N3CCCCC3)c2)s1	-	-	-	-	-	-
CSC(=S)N/N=C/c1ccccc1	35	10.6	-	-	-	-
COc1ccc(/C=N/NC(=O)c2ccc(O)cc2)cc1CN1CCCc2ccccc21	-	-	-	-7.91	-	-
COc1ccc(OC)c(S(=O)(=O)N2CCC(C(=O)Nc3cccc(C)c3)CC2)c1	-	-	6	-7.9	-	-
CCOC(=O)c1c(NC(C)=O)sc2c1CCC(C=O)=C2Sc1ccccc1	-	-	-	-6.89	-	-
N#Cc1nc(COc2ccccc2F)oc1N1CCCCCC1	.	.	.	.	-	.
Cc1cccc(C(=O)Nc2sc(C)c(-c3ccccc3)c2C#N)c1	-	-	6	-	-	-
O=C(NNC(=S)Nc1ccccc1)C1CCCCC1	-	-	-	-	-	-
O=C1CC(O)(C(F)(F)F)Oc2c1ccc1ccccc21 (centres undefined)	8	6.8	-	-	-	-
N#Cc1c(NC(=O)CSc2n[nH]c(N)n2)oc(-c2ccccc2)c1-c1ccccc1	-	-	-	-	-	-
Cc1c(C(=O)N(C)C2CCCCC2)sc2ncnc(N3CCN(c4ccccc4F)CC3)c12	-	-	-	-	-	-
O=S(=O)(c1ccccc1)N(Cc1ccccc1)c1ccccn1	-	-	-	-	-	-6.7
CCOc1ccc(NC(=O)c2ccc(NC(=O)CSc3nc4ccccc4c(=O)[nH]3)cc2)cc1	-	4.7	-	-	-	-
CN(CCc1ccccc1)C1CCCN(S(=O)(=O)N(C)C)C1 (centres undefined)	-	-	-	-	-	-
CCc1cc(CC)c(/C=N/NC(N)=O)c(CC)c1	-	-	-	-	-	-7.3
Nc1c(S(=O)(=O)c2ccccc2)c2nc3ccccc3nc2n1Cc1ccco1	-	-	-	-	-	-
COc1ccc(S(=O)(=O)N2CCOCC2)cc1NC(=O)CN1C(=O)NC2(CCCC2)C1=O	.	.	.	.	-	.
CCN(CC)CCOC(=O)C(Cc1ccco1)Cc1cccc2ccccc12 (centres undefined)	-	-	-	-	-	-7.5
O=[N+]([O-])c1ccc(/C=C/c2ccc3cccc([N+](=O)[O-])c3n2)cc1	-	-	-	-	-	-
C=CCn1c(SCc2csc(C)n2)nc2sc3c(c2c1=O)CCCCC3	-	-	-	-	-	-
C[C@H](O)[C@@H]1C(=O)N2CCc3ccc(-c4ccccc4)cc3[C@@H]2C[C@@H]1N(C)C(=O)Nc1cc(Cl)cc(Cl)c1	.	.	.	.	-	.
COc1ccc(-n2c(SCC(=O)N3CCCCC3)nnc2-c2cccnc2)cc1	-	6.4	-	-	-	-
Cc1ccc(S(=O)(=O)/N=C2/NC(=O)/C(=C\c3ccccc3)S2)cc1	.	.	.	.	-	.
CCOC(=O)N1CCN(Cc2c(NC(=O)c3ccco3)sc(C)c2C)CC1	-	-	-	-	-	-
